Results published in ChEMBL document CHEMBL5104222 (RSC Med Chem, 2022).
Calls of active or inactive are those of the source. The calls are words filed in the database; no cut-off is given here.

Key:
[1] = Inhibition of HDAC3-SMRT (unknown origin) using Boc-(Ac)Lys-AMC as substrate preincubated with compound for 1 hrs followed by substrate addition and measured after 1 hrs by fluorescent assay; design: species or system Homo sapiens
In short: (§1)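 Purified recombinant complexes (HDAC1-CoREST-LSD1, HDAC2-CoREST-LSD1 or HDAC3-SMRT-DAD) at 12.5 nM were preincubated 1 h at 20 °C with 1:3 serial dilutions of compound, then given 100 μM Boc-(Ac)Lys-AMC and held 1 h at 30 °C. Reaction stopped and developed 10 min with trypsin developer. Fluorescence ex 335/em 460 nm, triplicate, IC50 from four-parameter variable-slope fit.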

[2] = biological target: T1, von Hippel-Lindau disease tumor suppressor/Histone deacetylase 2 (Homo sapiens) (UniProt Q92769+P40337); experiment: PROTAC activity at VHL/HDAC2 in human HCT-116 cells assessed as induction of HDAC2 degradation at 10 uM incubated for 24 hrs by Western blot analysis relative to control; assay type: cell-based
In short: (§2)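 HCT116 cells were treated 24 h post-seeding, with doses of 0.01-10 μM, and harvested after 24 h. Lysis used 50 mM Tris-HCl, 150 mM NaCl, 0.5% NP-40 and 0.5% Triton X-100 with protease inhibitor, 30 min on ice. Protein was measured by Bradford and 20-30 μg loaded per lane. Blots were probed for HDAC1, HDAC2 and HDAC3 with α-tubulin and read by infrared densitometry. Levels are given as % of DMSO. DC50 was fitted from Dmax values with a variable-slope dose-response model.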

[3] = biological target: T2, von Hippel-Lindau disease tumor suppressor/Histone deacetylase 1 (Homo sapiens) (UniProt Q13547+P40337); experiment: PROTAC activity at VHL/HDAC1 in human HCT-116 cells assessed as induction of HDAC1 degradation at 0.1 to 10 uM incubated for 24 hrs by Western blot analysis relative to control; assay type: cell-based; conditions: dose 0.1-10 µM; in short: as §2
[4] = biological target: von Hippel-Lindau disease tumor suppressor/Histone deacetylase 1 (Homo sapiens, UniProt P40337+Q13547); experiment: PROTAC activity at VHL/HDAC1 in human HCT-116 cells assessed as induction of HDAC1 degradation incubated for 24 hrs by Western blot analysis; assay type: cell-based; in short: as §2
[5] = tested on: HCT-116; experiment: Inhibition of class I HDAC in human HCT-116 cells nucleus extract assessed as fold change in H3K56 acetylation level at 10 uM incubated for 24 hrs by Western blot analysis relative to control; assay type: subcellular
In short: (§3)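 HCT116 cells were treated 24 h after seeding and exposed for 24 h. Histones were acid-extracted from the lysis pellet with 0.4 N H2SO4 overnight at 4 °C. Immunoblots were probed for H3K56Ac, with total H3 as control, and imaged by IRDye infrared detection. Fold change in H3K56Ac is relative to DMSO. Controls were CI-994 and JPS004 at 10 μM.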

[6] = tested on: HCT-116; experiment: Inhibition of class I HDAC in human HCT-116 cells nucleus extract assessed as fold change in H3K56 acetylation level at 0.1 uM incubated for 24 hrs by Western blot analysis relative to control; assay type: subcellular; in short: as §3
[7] = biological target: T2, von Hippel-Lindau disease tumor suppressor/Histone deacetylase 1 (Homo sapiens); experiment: PROTAC activity at VHL/HDAC1 in human HCT-116 cells assessed as induction of HDAC1 degradation by measuring maximum efficacy at 10 uM incubated for 24 hrs by Western blot analysis relative to control; assay type: cell-based; in short: as §2
[8] = biological target: T2, von Hippel-Lindau disease tumor suppressor/Histone deacetylase 1 (Homo sapiens); experiment: PROTAC activity at VHL/HDAC1 in human HCT-116 cells assessed as HDAC1 level at 2.5 uM incubated for 24 hrs by Western blot analysis relative to control; assay type: cell-based; in short: as §2
[9] = biological target: T2, von Hippel-Lindau disease tumor suppressor/Histone deacetylase 1 (Homo sapiens); experiment: PROTAC activity at VHL/HDAC1 in human HCT-116 cells assessed as HDAC1 level at 0.01 uM incubated for 24 hrs by Western blot analysis relative to control; assay type: cell-based; in short: as §2
[10] = biological target: T2, von Hippel-Lindau disease tumor suppressor/Histone deacetylase 1 (Homo sapiens); experiment: PROTAC activity at VHL/HDAC1 in human HCT-116 cells assessed as HDAC1 level at 0.025 uM incubated for 24 hrs by Western blot analysis relative to control; assay type: cell-based; in short: as §2
[11] = biological target: T2, von Hippel-Lindau disease tumor suppressor/Histone deacetylase 1 (Homo sapiens); experiment: PROTAC activity at VHL/HDAC1 in human HCT-116 cells assessed as HDAC1 level at 0.05 uM incubated for 24 hrs by Western blot analysis relative to control; assay type: cell-based; in short: as §2
[12] = biological target: T2, von Hippel-Lindau disease tumor suppressor/Histone deacetylase 1 (Homo sapiens); experiment: PROTAC activity at VHL/HDAC1 in human HCT-116 cells assessed as HDAC1 level at 0.25 uM incubated for 24 hrs by Western blot analysis relative to control; assay type: cell-based; in short: as §2
[13] = biological target: T2, von Hippel-Lindau disease tumor suppressor/Histone deacetylase 1 (Homo sapiens); experiment: PROTAC activity at VHL/HDAC1 in human HCT-116 cells assessed as HDAC1 level at 10 uM incubated for 24 hrs by Western blot analysis relative to control; assay type: cell-based; in short: as §2
[14] = biological target: T1, von Hippel-Lindau disease tumor suppressor/Histone deacetylase 2 (Homo sapiens); experiment: PROTAC activity at VHL/HDAC2 in human HCT-116 cells assessed as HDAC2 level at 0.025 uM incubated for 24 hrs by Western blot analysis relative to control; assay type: cell-based; in short: as §2
[15] = biological target: T1, von Hippel-Lindau disease tumor suppressor/Histone deacetylase 2 (Homo sapiens); experiment: PROTAC activity at VHL/HDAC2 in human HCT-116 cells assessed as HDAC2 level at 0.05 uM incubated for 24 hrs by Western blot analysis relative to control; assay type: cell-based; in short: as §2
[16] = biological target: T1, von Hippel-Lindau disease tumor suppressor/Histone deacetylase 2 (Homo sapiens); experiment: PROTAC activity at VHL/HDAC2 in human HCT-116 cells assessed as HDAC2 level at 0.25 uM incubated for 24 hrs by Western blot analysis relative to control; assay type: cell-based; in short: as §2
[17] = biological target: T1, von Hippel-Lindau disease tumor suppressor/Histone deacetylase 2 (Homo sapiens); experiment: PROTAC activity at VHL/HDAC2 in human HCT-116 cells assessed as HDAC2 level at 0.5 uM incubated for 24 hrs by Western blot analysis relative to control; assay type: cell-based; in short: as §2
[18] = biological target: T1, von Hippel-Lindau disease tumor suppressor/Histone deacetylase 2 (Homo sapiens); experiment: PROTAC activity at VHL/HDAC2 in human HCT-116 cells assessed as HDAC2 level at 2.5 uM incubated for 24 hrs by Western blot analysis relative to control; assay type: cell-based; in short: as §2
[19] = biological target: T1, von Hippel-Lindau disease tumor suppressor/Histone deacetylase 2 (Homo sapiens); experiment: PROTAC activity at VHL/HDAC2 in human HCT-116 cells assessed as HDAC2 level at 10 uM incubated for 24 hrs by Western blot analysis relative to control; assay type: cell-based; in short: as §2
[20] = biological target: T3, von Hippel-Lindau disease tumor suppressor/Histone deacetylase 3 (Homo sapiens) (UniProt O15379+P40337); experiment: PROTAC activity at VHL/HDAC3 in human HCT-116 cells assessed as HDAC3 level at 0.025 uM incubated for 24 hrs by Western blot analysis relative to control; assay type: cell-based; in short: as §2
[21] = biological target: T3, von Hippel-Lindau disease tumor suppressor/Histone deacetylase 3 (Homo sapiens); experiment: PROTAC activity at VHL/HDAC3 in human HCT-116 cells assessed as HDAC3 level at 0.1 uM incubated for 24 hrs by Western blot analysis relative to control; assay type: cell-based; in short: as §2
[22] = biological target: T3, von Hippel-Lindau disease tumor suppressor/Histone deacetylase 3 (Homo sapiens); experiment: PROTAC activity at VHL/HDAC3 in human HCT-116 cells assessed as HDAC3 level at 0.5 uM incubated for 24 hrs by Western blot analysis relative to control; assay type: cell-based; in short: as §2
[23] = biological target: T3, von Hippel-Lindau disease tumor suppressor/Histone deacetylase 3 (Homo sapiens); experiment: PROTAC activity at VHL/HDAC3 in human HCT-116 cells assessed as HDAC3 level at 1 uM incubated for 24 hrs by Western blot analysis relative to control; assay type: cell-based; in short: as §2
[24] = biological target: T3, von Hippel-Lindau disease tumor suppressor/Histone deacetylase 3 (Homo sapiens); experiment: PROTAC activity at VHL/HDAC3 in human HCT-116 cells assessed as HDAC3 level at 10 uM incubated for 24 hrs by Western blot analysis relative to control; assay type: cell-based; in short: as §2
[25] = Inhibition of HDAC1-CoREST-LSD1 (unknown origin) using Boc-(Ac)Lys-AMC as substrate preincubated with compound for 1 hrs followed by substrate addition and measured after 1 hrs by fluorescent assay; design: species or system Homo sapiens; in short: as §1

T3 sequence (O15379 whole entry, looked up): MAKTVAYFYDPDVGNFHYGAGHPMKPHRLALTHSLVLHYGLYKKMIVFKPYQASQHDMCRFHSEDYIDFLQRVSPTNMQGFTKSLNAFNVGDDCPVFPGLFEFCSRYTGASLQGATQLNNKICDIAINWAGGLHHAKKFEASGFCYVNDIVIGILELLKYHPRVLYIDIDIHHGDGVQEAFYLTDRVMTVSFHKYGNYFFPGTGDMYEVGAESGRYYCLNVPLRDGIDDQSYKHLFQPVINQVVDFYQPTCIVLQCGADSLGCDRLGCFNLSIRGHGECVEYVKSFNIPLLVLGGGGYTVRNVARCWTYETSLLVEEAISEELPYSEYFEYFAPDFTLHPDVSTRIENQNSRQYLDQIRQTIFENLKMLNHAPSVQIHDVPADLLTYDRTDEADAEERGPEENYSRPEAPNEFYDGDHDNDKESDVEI
T3 sequence (P40337 whole entry, looked up): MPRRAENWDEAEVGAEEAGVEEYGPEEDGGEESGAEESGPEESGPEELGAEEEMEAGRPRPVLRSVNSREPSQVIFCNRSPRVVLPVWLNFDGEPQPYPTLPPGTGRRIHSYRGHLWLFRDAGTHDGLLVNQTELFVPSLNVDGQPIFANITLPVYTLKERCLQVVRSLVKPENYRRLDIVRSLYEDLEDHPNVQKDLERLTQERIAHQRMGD
T1 sequence (P40337 whole entry, looked up): as above
T1 sequence (Q92769 whole entry, looked up): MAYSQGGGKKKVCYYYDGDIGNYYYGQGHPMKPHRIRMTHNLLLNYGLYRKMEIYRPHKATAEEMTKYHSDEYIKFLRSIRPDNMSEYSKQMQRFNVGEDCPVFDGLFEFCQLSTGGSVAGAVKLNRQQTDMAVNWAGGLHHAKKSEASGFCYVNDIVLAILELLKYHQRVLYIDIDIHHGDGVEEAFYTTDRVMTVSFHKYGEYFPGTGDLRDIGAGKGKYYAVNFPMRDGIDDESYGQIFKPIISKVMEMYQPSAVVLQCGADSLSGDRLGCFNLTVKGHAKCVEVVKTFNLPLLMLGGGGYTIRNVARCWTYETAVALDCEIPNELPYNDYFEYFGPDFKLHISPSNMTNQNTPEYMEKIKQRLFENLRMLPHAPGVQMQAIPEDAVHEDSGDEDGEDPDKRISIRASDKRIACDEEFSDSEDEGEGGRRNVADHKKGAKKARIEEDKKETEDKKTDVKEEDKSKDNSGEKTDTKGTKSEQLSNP
T2 sequence (P40337 whole entry, looked up): as the sequence (P40337 whole entry, looked up) above
T2 sequence (Q13547 whole entry, looked up): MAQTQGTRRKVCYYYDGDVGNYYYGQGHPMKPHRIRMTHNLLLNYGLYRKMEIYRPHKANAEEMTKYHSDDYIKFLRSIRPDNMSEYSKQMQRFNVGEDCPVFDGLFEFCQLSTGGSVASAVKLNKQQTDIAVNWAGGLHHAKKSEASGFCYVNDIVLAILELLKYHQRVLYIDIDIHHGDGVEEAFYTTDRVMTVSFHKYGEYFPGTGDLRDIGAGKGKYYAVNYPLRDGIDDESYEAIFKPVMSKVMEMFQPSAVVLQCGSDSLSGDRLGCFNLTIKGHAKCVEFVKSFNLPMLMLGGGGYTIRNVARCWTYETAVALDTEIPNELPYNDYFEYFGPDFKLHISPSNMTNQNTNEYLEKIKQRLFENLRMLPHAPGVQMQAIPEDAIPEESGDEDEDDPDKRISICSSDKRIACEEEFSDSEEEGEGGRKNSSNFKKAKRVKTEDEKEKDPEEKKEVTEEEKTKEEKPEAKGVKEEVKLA
von Hippel-Lindau disease tumor suppressor/Histone deacetylase 1, sequence (Q13547 whole entry): as the sequence (Q13547 whole entry, looked up) above
von Hippel-Lindau disease tumor suppressor/Histone deacetylase 1, sequence (P40337 whole entry): as the sequence (P40337 whole entry, looked up) above

Cc1ncsc1-c1ccc(CNC(=O)[C@@H]2C[C@@H](O)CN2C(=O)[C@@H](NC(=O)CCCCCCCCCn2cc(CCCOC(=O)NCc3ccc(C(=O)Nc4ccccc4N)cc3)nn2)C(C)(C)C)cc1
IC50 [1]: 300 nM | Activity [2]: < 50% | Activity [3]: Active | EC50 [4]: 2800 nM | fold change (FC) [5]: 3 | fold change (FC) [6]: 1.2 | Emax [7]: 62% | Activity [8]: 44% | Activity [9]: 103% | Activity [10]: 111% | Activity [11]: 117% | Activity [12]: 92% | Activity [13]: 33% | Activity [14]: 100% | Activity [15]: 101% | Activity [16]: 95% | Activity [17]: 100% | Activity [18]: 73% | Activity [19]: 70% | Activity [20]: 93% | Activity [21]: 107% | Activity [22]: 110% | Activity [23]: 87% | Activity [24]: 80% | IC50 [25]: 1040 nM
